Laboratory results from ChEMBL document CHEMBL3865799, “Synthesis of a series of novel dihydroartemisinin monomers and dimers containing chalcone as a linker and their anticancer activity” (Eur J Med Chem, 2016).

How the values were obtained:
[1] = Cytotoxicity against human HepG2 cells assessed as cell growth inhibition at 30 uM after 48 hrs by MTT assay; type: functional; details: HepG2, 48 h, read-out: GI
In short: (§1)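 Adherent lines at 70–75% confluence, grown at 37 °C in 5% CO2 with 10% FCS. Exposed 48 h to compound in DMSO (vehicle <0.2% v/v). MTT dye added 3 h before termination; formazan dissolved in DMSO, OD 570 nm with 620 nm reference. Growth inhibition expressed as % of untreated; IC50 taken from the dose series.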

[2] = Cytotoxicity against human HepG2 cells assessed as cell growth inhibition at 50 uM after 48 hrs by MTT assay; type: functional; details: HepG2, 48 h, read-out: GI; in short: as §1
[3] = Cytotoxicity against human MIAPaCa2 cells assessed as cell growth inhibition at 50 uM after 48 hrs by MTT assay; type: functional; details: MIA PaCa-2, 48 h, read-out: GI; in short: as §1
[4] = Cytotoxicity against human HL60 cells assessed as cell growth inhibition at 50 uM after 48 hrs by MTT assay; type: functional; details: HL-60, 48 h, read-out: GI
In short: (§2)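 HL-60 suspension cells, 1.5 × 10^4 per well, grown at 37 °C in 5% CO2 with 10% FCS. Treated 48 h with compound in DMSO (vehicle <0.2% v/v). MTT added 3 h before the end. Formazan dissolved in DMSO and read at 570 nm (reference 620 nm). % growth inhibition computed against untreated cells; IC50 taken from the concentration series.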

[5] = Cytotoxicity against human PC3 cells assessed as cell growth inhibition at 50 uM after 48 hrs by MTT assay; type: functional; details: PC-3, 48 h, read-out: GI; in short: as §1
[6] = Cytotoxicity against human LS180 cells assessed as cell growth inhibition at 30 uM after 48 hrs by MTT assay; type: functional; details: LS180, 48 h, read-out: GI; in short: as §1
[7] = Cytotoxicity against human LS180 cells assessed as cell growth inhibition at 50 uM after 48 hrs by MTT assay; type: functional; details: LS180, 48 h, read-out: GI; in short: as §1
[8] = Lipophilicity, log P of the compound; type: physicochemical; details: octanol/water
[9] = Cytotoxicity against human HL60 cells assessed as cell growth inhibition at 30 uM after 48 hrs by MTT assay; type: functional; details: HL-60, 48 h, read-out: GI; in short: as §2
[10] = Cytotoxicity against human PC3 cells assessed as cell growth inhibition at 30 uM after 48 hrs by MTT assay; type: functional; details: PC-3, 48 h, read-out: GI; in short: as §1
[11] = Aqueous solubility of the compound at pH 7; type: physicochemical
[12] = Cytotoxicity against human MIAPaCa2 cells assessed as cell growth inhibition at 30 uM after 48 hrs by MTT assay; type: functional; details: MIA PaCa-2, 48 h, read-out: GI; in short: as §1

Compound	inhibition of growth at 30 µM [1] [%]	inhibition of growth at 50 µM [2] [%]	inhibition of growth at 50 µM [3] [%]	inhibition of growth at 50 µM [4] [%]	inhibition of growth at 50 µM [5] [%]	inhibition of growth at 30 µM [6] [%]	inhibition of growth at 50 µM [7] [%]	logP [8]	inhibition of growth at 30 µM [9] [%]	inhibition of growth at 30 µM [10] [%]	solubility [11] [mg/mL]	inhibition of growth at 30 µM [12] [%]
COc1ccc(/C=C/C(=O)c2ccc(OCCO[C@H]3O[C@@H]4O[C@@]5(C)CC[C@H]6[C@H](C)CC[C@@H]([C@H]3C)[C@@]46OO5)cc2)c(OC)c1	18.2	25.1	41.7	85.7	46.9	27.5	29.6	5.34 to 7.45	83.5	38.2	< 0.01	24.8
Cc1cc(C(=O)/C=C/c2ccc(OCCO[C@H]3O[C@@H]4O[C@@]5(C)CC[C@H]6[C@H](C)CC[C@@H]([C@H]3C)[C@@]46OO5)cc2)ccc1OCCO[C@H]1O[C@@H]2O[C@@]3(C)CC[C@H]4[C@H](C)CC[C@@H]([C@H]1C)[C@@]24OO3	13.6	20.7	49.2	70.4	23.5	7.1	23.5	5.34 to 7.45	68.9	6.4	< 0.01	44.3
COc1ccc(/C=C/C(=O)c2ccc(OCCO[C@H]3O[C@@H]4O[C@@]5(C)CC[C@H]6[C@H](C)CC[C@@H]([C@H]3C)[C@@]46OO5)cc2)c(OC)c1OC	28.1	30.1	43.1	82.9	54.2	50.8	58.5	5.34 to 7.45	78.7	53.3	< 0.01	36.2
COc1ccc(C(=O)/C=C/c2ccc(OCCO[C@H]3O[C@@H]4O[C@@]5(C)CC[C@H]6[C@H](C)CC[C@@H]([C@H]3C)[C@@]46OO5)cc2)c(OC)c1	27.3	28.9	46.8	89.5	49.8	63.3	74.1	5.34 to 7.45	89.3	47.4	< 0.01	44.1
C[C@H]1[C@@H](OCCOc2ccc(-c3cc(=O)c4ccc(OCCO[C@H]5O[C@H]6O[C@@]7(C)CC[C@H]8[C@H](C)CC[C@@H]([C@H]5C)[C@@]68OO7)cc4o3)cc2)O[C@H]2O[C@@]3(C)CC[C@H]4[C@H](C)CC[C@@H]1[C@@]24OO3	30.1 to 87.4	37.7	41.8	73.8	41.3	30.5	39.7	5.34 to 7.45	71.8	40.6	< 0.01	32.7
C[C@@H]1CC[C@H]2[C@@H](C)C(=O)O[C@@H]3O[C@@]4(C)CC[C@@H]1[C@]32OO4 [ARTEMISININ]	10.5	14.4	18	19.8	17.6	13.4	18.5	–	14.4	16	–	13
